ChEMBL document CHEMBL4138193, “Novel indole and triazole based hybrid molecules exhibit potent anti-adipogenic and antidyslipidemic activity by activating Wnt3a/β-catenin pathway” (Eur J Med Chem, 2018)
Activity calls are given as the source filed them. No cut-off for these calls is given here.

Experiments:
[1] = tested on: C3H 10T1/2; test: Anti-adipogenic activity in mouse differentiated C3H10T1/2 cells assessed as reduction in lipid accumulation at 5 to 20 uM after 20 mins by Oil Red O staining based microscopic method; type: functional, cell-based
In short: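 C3H10T1/2 or hMSC adipocytes differentiated alongside 5, 10 or 20 µM compound in differentiation media, stained with Oil red O. Images taken by bright-field microscopy at 10x and 20x, representative of three independent experiments.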

[2] = species on record: Mus musculus; test: Activation of Wnt3a/beta-catenin in mouse 3T3L1 cells assessed as down-regulation of cyclinE expression at 20 uM after 16 to 24 hrs by Western blot analysis; type: cell-based
[3] = species on record: Mus musculus; test: Activation of Wnt3a/beta-catenin in mouse 3T3L1 cells assessed as down-regulation of cyclinD1 expression at 20 uM after 16 to 24 hrs in presence of FH353 by Western blot analysis; type: cell-based
In short: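 Confluent 3T3-L1 cells given differentiation media (IBMX/insulin/dexamethasone) with 20 µM compound, with or without the β-catenin/TCF inhibitor FH353 (10 µM). Proteins isolated at 16 and 24 h and Western blotted after SDS-PAGE and nitrocellulose transfer. Blocking in 5% milk/TBS-T, primary antibody overnight at 4 °C, chemiluminescent detection, β-actin control, three independent experiments.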

[4] = tested on: Syrian golden hamster; test: Effect on serum HDL level in high fat diet-induced dyslipidemia Syrian Golden hamster model at 100 mg/kg, po administered for 1 week followed by overnight fasting post last dose by clinical bio-analyzer analysis; type: ADME, organism-based, Mesocricetus auratus; details: in vivo, 168 h
In short: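 Male Syrian Golden hamsters (8-10 weeks, 100-120 g), 4 per group, given 45% kCal high fat diet for 4 days, then HFD plus oral dosing in 0.5% w/v NaCMC for one week. After an overnight fast, blood was taken from the retro-orbital plexus under anesthesia and serum was analysed on a clinical bio-analyzer. Mean ± SEM; one-way ANOVA with Bonferroni post-test.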

[5] = tested on: Syrian golden hamster; test: Anti-adipogenic activity in high fat diet-induced dyslipidemia Syrian Golden hamster model assessed as increase in beta-catenin levels in eWAT at 100 mg/kg, po administered for 1 week by Western blot analysis; type: functional, organism-based; details: Mesocricetus auratus
In short: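 Male Syrian golden hamsters (8–10 wk, 100–120 g) fed 45% kcal HFD for 4 days, then dosed orally at 100 mg/kg in 0.5% NaCMC for one week, n=4 per group. Fenofibrate 100 mg/kg p.o. used as positive control. Epididymal WAT proteins Western blotted, three independent experiments.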

[6] = species on record: Mus musculus; test: Activation of Wnt3a/beta-catenin in differentiated mouse 3T3L1 cells assessed as down-regulation of AP2 protein expression at 20 uM after 16 to 24 hrs by Western blot analysis
In short: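 3T3-L1 preadipocytes grown to confluence in high-glucose DMEM/10% FBS, then given differentiation media (0.5 mM IBMX, 5 µg/ml insulin, 250 nM dexamethasone) with or without 20 µM compound. Protein isolated at set time points, lysed with protease/phosphatase inhibitors, BCA-quantified, resolved by 8–12% SDS-PAGE, immunoblotted with ECL detection. β-actin loading control, densitometry normalized to actin, n=3.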

Cc1ccc(S(=O)(=O)N(Cc2cn(Cc3cccc(F)c3F)nn2)Cc2cn(S(=O)(=O)c3ccc(C)cc3)c3ccccc23)cc1
Activity [1]: Active | Activity [2]: Active | Activity [3]: inactive | Activity [4]: Non-Toxic | Activity [5]: Active | Activity [6]: Active
